# An excerpt weighted towards active compounds, which were near 9.8% of everything screened.
# PMI act: increases human mannose-6-phosphate isomerase activity | P34949 | purified human PMI, coupled resazurin fluorescence, 20 min; stronger effect = higher value; 1 = vehicle control, 0 substrate-free wells | activation factor at 20 µM | 190,000 compounds, 0.005% hits | AID 1214;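 active means activation factor of 2 or more at 20 µM, relative to plate controls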
# Target sequence (P34949 whole entry, looked up): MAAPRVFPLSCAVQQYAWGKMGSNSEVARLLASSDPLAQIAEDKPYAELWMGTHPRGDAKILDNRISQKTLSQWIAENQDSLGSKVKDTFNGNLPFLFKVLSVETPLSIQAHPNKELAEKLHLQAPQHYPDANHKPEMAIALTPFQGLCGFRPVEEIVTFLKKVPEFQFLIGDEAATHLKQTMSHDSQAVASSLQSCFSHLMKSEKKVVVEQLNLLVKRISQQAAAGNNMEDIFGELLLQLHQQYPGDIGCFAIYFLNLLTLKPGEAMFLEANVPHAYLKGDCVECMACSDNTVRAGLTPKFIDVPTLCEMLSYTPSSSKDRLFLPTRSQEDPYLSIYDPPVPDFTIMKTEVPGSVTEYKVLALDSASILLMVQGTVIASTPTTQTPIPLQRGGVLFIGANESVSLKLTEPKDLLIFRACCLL
# WT yeast gro inh: growth inhibition of WT yeast, mitochondrial fusion screen; mitochondrial fusion phenotypic screen, WT strain; inhibition, % at 10 µM; 190,000 compounds, 2.1% hits; in the data active means inhibition above about 58%; tested in S. cerevisiae
# Rad51 HR inh: Rad51 (human) homologous recombination inhibition | hRad51 DNA strand exchange, fluorescence dequenching | inhibition, % at 10 µM | 200,000 compounds, 0.085% hits | Q06609;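 active means inhibition above 40% at the single screening dose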;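 further: 0% = DMSO control wells and 100% = blanks with heterologous ssDNA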
#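 Test system: preformed human Rad51 ssDNA filaments; also added: Donor/quencher-labelled 47-bp dsDNA substrate; doses: 10 µM final, single point; times: 37 °C 15-min filament assembly, 30-min compound preincubation, 15-min exchange; detection: FRET fluorescence dequenching, excitation 485 nm, emission 520 nm; read-out basis: Fluorescence-based percent inhibition, control- and blank-normalised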
# L major viab: reduces viability of Leishmania major promastigotes | resazurin fluorescence viability | inhibition, % at 10 µM | 200,000 compounds, 9% hits | AID 1063; in the data active means inhibition above about 50%;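 further: promastigotes grown with compound for 44 hours at 28 °C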
# PMI act hi M6P: activators of human phosphomannose isomerase at near-saturating mannose 6-phosphate; AID 1216; 190,000 compounds, 0.34% hits; coupled PMI enzyme assay, resazurin fluorescence, 20 min; stronger effect = higher value; 1 = untreated enzyme, 0 = substrate-free blank; activation factor at 20 µM;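 active means activation factor of 2 or more at 20 µM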
#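 Material: human phosphomannose isomerase with PGI, G6PDH, diaphorase coupling enzymes; amount: PMI at 15 ng/mL final; also added: Mannose-6-phosphate 1.0 mM (near-saturating) plus 0.22 mM NADP+; incubation: enzyme reaction with compound 20 min at room temperature; signal: resorufin fluorescence (Ex 544/Em 590 nm) from resazurin via diaphorase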
# m-calpain inh: calpain II (pig) inhibition; AID 1236; inhibition, % at 16 µM; 220,000 compounds, 0.37% hits; purified calpain II, fluorogenic peptide substrate, 30 min;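 active means inhibition above about 50%, limit read from the data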
# An asterisk follows results filed as active; i = inactive; nt = no result given.
SMILES,PMI act,WT yeast gro inh,Rad51 HR inh,L major viab,PMI act hi M6P,m-calpain inh
Cc1nn(C)c(C)c1NC(=O)c1ccccc1NC(=O)Nc1ccccc1,nt,nt,24,nt,nt,0
Cn1c(=O)c2c(SCC(=O)NCCc3ccccc3)nc(C3CC3)nc2n(C)c1=O,nt,nt,1,nt,nt,0
C=CCN(CC=C)CCOc1cccc(Oc2ccccc2)c1,0.8,50,-2,97*,0.9,29
COc1cc(OC)c(NC(=O)C(=O)CC(=O)c2ccc(C)cc2C)cc1Cl,1,-3,-13,100*,0.8,-45
CCN(Cc1ccccc1)C(c1cccs1)c1nnnn1C1CCCCC1 (stereo not drawn),0.9,75*,5,31,1,40
Cc1onc(C(=O)NN)c1C(=O)Nc1ncc(C(F)(F)F)cc1Cl,1.1,-28,21,-4,1,-24
Cc1cccc(CN(C(=S)Nc2c(C)cccc2C)c2cccnc2)c1,0.9,15,-5,87*,0.9,15
COC(=O)C(Sc1nc(C)cc(C)c1C#N)c1ccccc1 (stereo not drawn),1,25,8,98*,0.9,32
CCCCCNCc1cccc(Br)c1,0.9,15,-6,75*,0.9,3
CCCCN(CCCC)C(=S)NC(=O)c1ccccc1Cl,0.9,64*,-5,0,0.9,10
Cc1cc(C(=O)COC(=O)C2=NNC(=O)CC2)c(C)n1-c1ccc(OC(F)F)cc1,1.1,-8,6,-6,1.1,-7
CC(C)COC(=O)CCn1[nH]c(=O)c2ccccc2c1=O,1,19,0,-5,0.9,-5
O=C(Cn1nnc(-c2ccc(CN3CCOCC3)cc2)n1)N1CCCc2ccccc21,0.9,-3,6,84*,0.9,6
COc1cc(NC(=O)c2ccccn2)cc(OC)c1OC,1,2,-21,1,0.9,-7
CCOC(=O)N1CCN(CC(O)COCC2=CCC3CC2C3(C)C)CC1 (stereo not drawn),1,-3,3,94*,1.1,6
COC(=O)c1cc(OC)c(OC)cc1NC(=O)Nc1cccc(C(C)=O)c1,1,0,-15,10,1.1,13
CCN(CC)C(=S)Nc1ccc2nc3n(c(=O)c2c1)CCCCC3,1,7,-7,1,1,6
O=C(c1ccc(F)cc1)N1CCN(c2ccc([N+](=O)[O-])c(N3CCCCC3)c2)CC1,0.9,26,-2,1,0.9,0
COc1ccccc1NC(=O)CN(Cc1ccco1)C(=O)c1cc2ccccc2o1,1.1,-1,-1,-1,1,-3
c1ccc(Oc2ccc(-c3ccnc4nc(N5CCOCC5)nn34)cc2)cc1,0.9,-1,33,10,0.9,i
CC(=O)NCCC(=O)N1CCc2c([nH]c3ccccc23)C1c1cccc(Cl)c1 (stereo not drawn),0.9,6,6,4,0.8,-4
COc1ccc(OC)c(/C=C/C(=O)OCC(=O)c2c(N)n(C)c(=O)n(C)c2=O)c1,0.9,-39,6,-3,1,i
Cc1cccc(N2CCN(C(=O)c3ccc(Cl)c(S(=O)(=O)N4CCc5ccccc5C4)c3)CC2)c1C,0.8,7,0,99*,0.9,-14
O=C1CC(c2ccccc2)CC2=C1C=Nc1ccccc1N2 (stereo not drawn),1,16,-15,22,1,-1
O=c1cc(NCCc2ccccc2)c2ccccc2o1,1.1,46,2,22,1.1,-27
Cc1ccc(-n2nnnc2SCC(=O)Nc2sccc2C#N)cc1,1.1,-2,-26,-4,1,6
C=CCOc1c(Cl)cc(CNc2ccc(N(C)C)cc2)cc1OC,0.6,54,0,101*,0.5,6
O=C1N/C(=C\c2ccc(O)cc2)C(O)=C1C=NCc1ccccc1,0.9,-16,5,0,1,10
O=C(/C=C/Nc1ccccc1Oc1ccccc1)c1ccco1,0.9,55,22,77*,0.9,1
COc1cc(/C=C2/SC(=O)NC2=O)ccc1Oc1ccc([N+](=O)[O-])cc1[N+](=O)[O-],nt,nt,5,nt,nt,63*

# Compound activity (PubChem BioAssay)
